Sampled rows, rich in hits. Any-hit rate of the full collection: about 2.3%.
PAX8 inh HTS – PAX8 transcriptional activity inhibition. RMG-I TPO-luciferase reporter, SteadyGlo, 24 h. inhibition, % at 12.6 µM. 360,000 compounds, 1.2% hits. AID 652154;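 active = mean replicate inhibition at least 60% with every replicate also reaching 60%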;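 note: luciferase light reporting Pax8 driven TPO promoter activity; plate controls were median of neutral control wells for no effect and mitoxantrone controls for full effect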
PGC1a acetyl inh – PGC1a acetylation modulation, inhibitor mode; 350,000 compounds, 0.17% hits; AID 651687; inhibition, % at 15.6 µM; U2OS PGC1a acetylation, AlphaScreen anti-acetyl-lysine; with virally co-expressed GCN5 acetyltransferase;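 active = every replicate shows inhibition of at least 40%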;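 note: 0% = neutral control wells and 100% = positive control wells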
HIV Env fusion – inhibitors of HIV Env-mediated cell fusion. HeLa-JRFL Env/CEM21 cell fusion, luciferase. inhibition, % at 12.3 µM. 360,000 compounds, 1.1% hits;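 active = mean replicate inhibition score of at least 50 and every replicate individually at or above 50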;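 note: 0% = plate neutral controls and 100% = maraviroc near 300 nM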
FN deposit inh – fibronectin deposition inhibition | AH1F fibroblasts, Alexa488-fibronectin deposition fluorescence, overnight | inhibition, % at 12.6 µM | 350,000 compounds, 0.086% hits | AID 743247;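 active = mean inhibition across replicates of 30% or more, regardless of how many single replicates reach that level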;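 note: positive control wells lacked labelled fibronectin entirely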
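Material: AH1F fibroblasts assembling fluorescent fibronectin matrix; amount: 10000 AH1F cells/well; medium: DMEM, 2% serum; reagent: Alexa488-fibronectin, 24 nM final in well; dosing: single compound dose, delivered by pin transfer; incubation: 1 h adhesion, overnight exposure; detection: fluorescence after three HBSS washes, excitation 485 nm, emission 525 nm; measure: fibronectin deposition inhibition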
CFTR F508del cor – CFTR F508del correction in bronchial cells; CFBE cells, YFP halide quenching; stimulated with forskolin plus potentiator P3; % fluorescence drop versus neutral controls; activity (quench increase), % at 7.58 µM; 350,000 compounds, 0.36% hits;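 active = mean added fluorescence quench of at least 8% versus neutral control, with both replicates also reaching 8%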;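 note: cells transiently co-express mutant CFTR-F508del with the halide-sensitive YFP; corrector assay measuring rescue of mutant channel to the surface after 24 h compound exposure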
EWS-Fli inh – inhibitors of EWS/Fli oncoprotein transcriptional activity; A673 NR0B1-luciferase reporter, viability-normalised; AID 651661; inhibition, % at 12.6 µM; 350,000 compounds, 0.67% hits;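 active = mean inhibition of at least 50% after viability correction, with every replicate also passing that limit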;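 note: firefly luciferase signal divided by Alamar Blue viability fluorescence both relative to DMSO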
Numbers without * were called inactive; ? = inconclusive; / = not tested or not shown; [ ] = remark or other dose.

SMILES	PAX8 inh HTS	PGC1a acetyl inh	HIV Env fusion	FN deposit inh	CFTR F508del cor	EWS-Fli inh
CCCNC(=O)Nc1ccc2c(c1)C(=O)N(C)C[C@@H](OC)[C@H](C)CN(Cc1ccccc1)[C@@H](C)CO2	/	-46	/	-17	2	-2
O=C(Nc1ccc(C(=O)OC2CCCCC2)cc1)c1ccncc1	11	/	75*	-5	-4	10
O=C(Nc1ccc(Cl)cn1)C1CCCN1S(=O)(=O)c1cccc2ccccc12 (stereo unspecified)	/	/	70*	4	/	/
CC(C)C[C@@H](CN1CCC[C@H]1CN1C(=O)C(=O)NC[C@@H]1Cc1ccccc1)N1C[C@H](Cc2ccc(O)cc2)N(CC2CCCCCC2)C(=O)C1=O	68*	/	-133	-17	-3	8
CC(=O)N(C)C[C@@H]1Oc2cc(C#Cc3cccc(F)c3)ccc2S(=O)(=O)N([C@@H](C)CO)C[C@H]1C	/	/	29[16.7 µM]	5	2	5
CCOc1ccc(S(=O)(=O)N2CCN=C2c2ccccc2)cc1	/	-8	/	-5	0	55*
C=C1C(=O)O[C@H]2[C@@H]1CC/C(CO)=C\CC[C@@]1(C)O[C@@H]21	83*	-61	-12[16.7 µM]	/	-7	11
CC(C)CNS(=O)(=O)c1ccc(CCC(=O)N2CCN(Cc3ccc4c(c3)OCO4)CC2)cc1	/	16	79*	2	/	/
CCc1c(C)nc2ncnn2c1Nc1ccc(C)cc1	27	15	28	0	2	7
COc1ccc(S(=O)(=O)Nc2ccc3c(c2)C(=O)N([C@@H](C)CO)C[C@@H](C)[C@@H](CN(C)C(=O)Nc2ccc(C(F)(F)F)cc2)OCCCC[C@H](C)O3)cc1	9	10	-10[16.7 µM]	-2	2	2
CC(C)NC(=O)NCC[C@H]1CC[C@@H](NS(=O)(=O)c2ccccc2)[C@H](CO)O1	/	-13	/	/	-2	-4
Cc1ccc(NC(=O)/C=C/c2ccc(S(=O)(=O)N3CCOCC3)cc2)cc1S(=O)(=O)N(C)C	66*	2	-4	11	-1	26
CCn1c(Cl)c(C=O)s/c1=N\S(=O)(=O)c1ccccc1	10	78*	-43	50*	-4	14
COc1cc(C(=O)NC2CCN(C)CC2)ccc1Nc1ncc2c(n1)N(Cc1ccccc1)CCC(=O)N2C	-296	/	-307	13	-11	55*
CN(C)/C=N/C1=C(C#N)C(c2ccc(Br)cc2)c2ccc3ccccc3c2O1 (stereo unspecified)	-14	-1	59*	-4	-1	6
COc1ccc(/C=C/c2c(-c3ccc(OC)cc3)oc3ccccc23)cc1	10	-4	56*	-4	2	-18
O=C(N[C@H]1C=C[C@@H](CC(=O)N2CCc3ccccc3C2)O[C@H]1CO)C1CCOCC1	/	-3	/	/	-3	-8
COc1ccc(NC(=O)O[C@H](c2ccc(OCCO)cc2)[C@@H](C)CCO)cc1	-10	2	2[16.7 µM]	/	-1	-8
COC(=O)C12OCC34C(CC5C(C)=C(O)C(=O)CC5(C)C3C(O)C1O)OC(=O)C(OC(=O)C=C(C)C)C24 (stereo unspecified)	99*	?	64*	10	-8	44
S=C(NCC1CCCO1)N1CCN(c2nc(-c3ccc(Cl)cc3)cs2)CC1 (stereo unspecified)	3	/	57*	/	1	14
O=C(Cn1ccccc1=S)c1ccc(Cl)c(Cl)c1	-7	1	8	-8	-1	7
Cc1ccc(S(=O)(=O)N(C)C[C@H]2Oc3ccc(NC(=O)CCN4CCOCC4)cc3C(=O)N([C@H](C)CO)C[C@@H]2C)cc1	-16	2	/	/	-1	1
O=C(OCCC12CC3CC(CC(C3)C1)C2)c1ccc(NCc2cc(O)ccc2O)cc1	56	/	20	-20	-8	68*
COc1ccc(S(=O)(=O)Nc2ccc3c(c2)CC(=O)N([C@H](C)CO)C[C@@H](C)[C@@H](CN(C)Cc2ccc(Oc4ccccc4)cc2)O3)cc1	5	-7	2[16.7 µM]	/	4	26
C[C@@H]1CN([C@@H](C)CO)C(=O)Cc2cc(NC(=O)Nc3ccc(C(F)(F)F)cc3)ccc2O[C@H]1CN(C)S(=O)(=O)c1ccc(Cl)cc1	/	6	0[16.7 µM]	/	4	4
